Assays:
Format in all cases: functional
Canis familiaris [1] = assay: Inhibition of histamine stimulated gastric acid secretion in adult mongrel dogs at 5 mg/kg i.v.; details: Canis lupus familiaris, Stomach, route intravenous
Summary of the method: (§1)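 Mongrel dogs with surgically prepared Heidenhain pouches under histamine infusion; compound given iv (0.1–5 mg/kg) 1 h after infusion start. Pouch juice collected every 30 min, volume recorded, aliquot titrated for acid; outputs summed over 3 h post-dose, compared with the same animal's control. ED50 by linear regression.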

Rattus norvegicus [2] = assay: Effective dose inhibiting ethanol-induced lesions was determined 1 h, after oral administration of absolute ethanol in rat
Summary of the method: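 Rats fasted and water-deprived 20 h; compound in 0.4% methylcellulose/saline given orally (1–30 mg/kg) 30 min before oral absolute ethanol (1 mL). Killed 1 h after ethanol; stomach opened along greater curvature, linear hemorrhagic lesion lengths summed per stomach. ED50 for lesion inhibition by regression analysis.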

Rattus norvegicus [3] = assay: Antisecretory activity of intraperitoneally injected compound (40 mg/kg) in pylorus-ligated rat
Summary of the method: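 Rats fasted 24 h, anesthetized, pylorus ligated; compound in 2.5% Tween 80 given ip (0.5 mL/200 g) at ligation. Killed 4 h later; gastric contents volume recorded, aliquots titrated with 0.1 N NaOH for acid output. Six rats per compound, eight controls; percent inhibition computed, Student's t test.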

Canis familiaris [4] = assay: Inhibition of histamine stimulated gastric acid secretion in adult mongrel dogs at 0.1 mg/kg compound administered intravenously; details: Canis lupus familiaris, Stomach, route intravenous; summary of the method: as §1
Canis familiaris [5] = assay: Inhibition of histamine stimulated gastric acid secretion in adult mongrel dogs at 1 mg/kg i.v.; details: Canis lupus familiaris, Stomach, route intravenous; summary of the method: as §1
Canis familiaris [6] = assay: Inhibition of histamine stimulated gastric acid secretion in adult mongrel dogs at 2 mg/kg compound administered perorally; details: Canis lupus familiaris, Stomach, route oral
Summary of the method: (§2)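 Heidenhain pouch mongrel dogs receiving histamine infusion; compound given orally by gavage 1 h after infusion began. Acid output from 30-min collections (volume, titrated aliquot) summed for 3 h after dosing, each dog its own control. ED50 derived by linear regression from percent inhibition across doses.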

Canis familiaris [7] = assay: Inhibition of histamine stimulated gastric acid secretion in adult mongrel dogs at 8 mg/kg compound administered perorally; details: Canis lupus familiaris, Stomach, route oral; summary of the method: as §2
Canis familiaris [8] = assay: Effective dose required to reduce acid out put when administered intravenously in dog; details: Canis lupus familiaris, iv; summary of the method: as §1
Canis familiaris [9] = assay: Effective dose required to reduce acid out put when administered perorally in dog; details: Canis lupus familiaris, po; summary of the method: as §2
Canis familiaris [10] = assay: Inhibition of histamine stimulated gastric acid secretion in adult mongrel dogs at 4 mg/kg administered perorally; details: Canis lupus familiaris, Stomach, route oral; summary of the method: as §2
Canis familiaris [11] = assay: Inhibition of histamine stimulated gastric acid secretion in adult mongrel dogs at 2 mg/kg i.v.; details: Canis lupus familiaris, Stomach, route intravenous; summary of the method: as §1
Canis familiaris [12] = assay: Effective dose required to reduce acid out put when administered intravenously in dog;Value ranges from […]; details: Canis lupus familiaris, iv; summary of the method: as §1
Canis familiaris [13] = assay: Effective dose required to reduce acid out put when administered perorally in dog;Value ranges from(1.6-13.4).; details: Canis lupus familiaris, po; summary of the method: as §2
Canis familiaris [14] = assay: Effective dose required to reduce acid out put when administered perorally in dog;Value ranges from (2.3-58.2); details: Canis lupus familiaris, po; summary of the method: as §2

Structure (SMILES)	inhibition in vivo at 5 mg/kg (Canis familiaris [1]) [%]	ED50 (Rattus norvegicus [2]) [mg/kg]	Inhibition (Rattus norvegicus [3]) [%]	inhibition in vivo at 1 mg/kg (Canis familiaris [5]) [%]	inhibition in vivo at 8 mg/kg (Canis familiaris [7]) [%]	inhibition in vivo at 4 mg/kg (Canis familiaris [10]) [%]	inhibition in vivo at 2 mg/kg (Canis familiaris [11]) [%]	other results
Cc1nc2c(C/C=C/c3ccccc3)cccn2c1CC#N	4	12	27					
Cc1nc2c(/C=C/Cc3ccccc3)cccn2c1CC#N	78	4		69	82	53		inhibition in vivo at 0.1 mg/kg (Canis familiaris [4]): 9%; inhibition in vivo at 2 mg/kg (Canis familiaris [6]): 43%; ED50 (Canis familiaris [8]): 1 mg/kg; ED50 (Canis familiaris [9]): 4 mg/kg
Cc1nc2c(/C=C\Cc3ccccc3)cccn2c1C		6.6	96	24	54	13	47	
Cc1nc2c(/C=C\c3ccccc3)cccn2c1CC#N		2	49	79	41	0	76	
Cc1nc2c(C#Cc3ccccc3)nccn2c1C	0	3.7	0		11			
Cc1nc2c(/C=C/c3ccccc3)cccn2c1C		10.4	39		3		26	
Cc1nc2c(/C=C\c3ccsc3)cccn2c1C		24	54	64	79	38	82	inhibition in vivo at 2 mg/kg (Canis familiaris [6]): 5%; ED50 (Canis familiaris [9]): 4.8 mg/kg
Cc1nc2c3c(ccn2c1CC#N)CCC(c1ccccc1)O3 (stereo not given)		1.7						ED50 (Canis familiaris [12]): 0.06 mg/kg; ED50 (Canis familiaris [13]): 3.7 mg/kg
Cc1nc2c(CCc3ccccc3)cccn2c1N								inhibition in vivo at 0.1 mg/kg (Canis familiaris [4]): 26%; ED50 (Canis familiaris [8]): 1 mg/kg; ED50 (Canis familiaris [14]): 6.7 mg/kg
Cc1nc2c(C/C=C\c3ccccc3)cccn2c1N	20	6.4	4		0			
Cc1nc2c(/C=C\c3ccccc3)nccn2c1C	0	5.2	74		0			
C/C(=C\c1cccn2c(C)c(C)nc12)c1ccccc1			98	72	37	17	65	
Cc1nc2c(OCc3ccccc3)cccn2c1C		10	99	90	26	0		
Cc1nc2c(/C=C\c3ccccc3)cccn2c1C	86		83	62	74	37	76	inhibition in vivo at 2 mg/kg (Canis familiaris [6]): 25%; ED50 (Canis familiaris [8]): 0.7 mg/kg; ED50 (Canis familiaris [9]): 4.8 mg/kg
Cc1nc2c(/C=C\Cc3ccccc3)cccn2c1N		8.6	52	32		0		
C/C(=C\c1ccccc1)c1cccn2c(C)c(C)nc12		5	71		29		44	
Cc1nc2cccc(/C=C/c3ccccc3)n2c1C	0	5.5				0		
Cc1nc2cc(/C=C/c3ccccc3)ccn2c1C	0		40		0			
Cc1nc2ccc(/C=C/c3ccccc3)cn2c1C	0	1.7	55		0			
C(=C/c1cccn2c3c(nc12)CCCC3)/c1ccccc1		7.3	62				0	
C(=C/c1cccn2c3c(nc12)CCC3)/c1ccccc1	8	5.2	24					
Cc1nc2c(C/C=C\c3ccccc3)cccn2c1C	0	5.5	58		0			
Cc1nc2c(/C=C/c3ccccc3)cccn2c1N	0	13	33		6		24	
Cc1nc2c(/C=C/c3ccccc3)cccn2c1CC#N	18	3	18		2		0	
CCc1nc2c(/C=C\c3ccccc3)cccn2c1C			96		21		42	
Cc1nc2c(/C=C\c3ccccc3)cccn2c1N	67	23	83	66	4		62	inhibition in vivo at 2 mg/kg (Canis familiaris [6]): 0%
CCc1c(C)nc2c(/C=C\c3ccccc3)cccn12		0.8	65		21		12	

— ChEMBL document CHEMBL1124543, “Antiulcer agents. 4. Conformational considerations and the antiulcer activity of substituted imidazo[1,2-a]pyridines and related analogues” (1989)
